# Assay outcomes: PubChem, several laboratories
# Insulin prom up = MIN6 insulin promoter up-regulation; MIN6 insulin promoter-GFP reporter, high-content imaging; active compounds read high; z-score at 5 µM; 190,000 compounds, 0.3% hits; AID 1625;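 active = z-score above 3 at 5 µM with at least 500 cells counted in the well; inconclusive = wells under 500 cells, flagged as cytotoxic or low count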
# TbHK1 inh = T. brucei hexokinase 1 inhibition; recombinant TbHK1, G6PDH-coupled NADH A340; inhibition, % at 10 µM; 220,000 compounds, 0.11% hits;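 active = inhibition of 50% or more in the single-dose primary screen; inactive = inhibition below 50%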
# b-catenin transl = beta-catenin nuclear translocation modulation | nuclear translocation activity, % at 5 µM | HeLa beta-catenin nuclear translocation, immunofluorescence imaging | 190,000 compounds, 0.3% hits;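 active = nuclear translocation activity above 50% at 5 µM, with a well cell count of 50 or more; inconclusive = wells under 50 cells across six images, flagged as toxic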;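 note: per-cell ratio of nuclear to cytoplasmic median beta-catenin stain intensity; plate controls were DMSO negative control for no effect and GSK-3 inhibitor IX positive control for full effect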
#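 System: HeLa cells, endogenous beta-catenin; compound dosing: 5 µM primary single dose, 0.1% DMSO, 0.02–20 µM confirmation series; incubation: 24 h compound exposure at 37°C, 5% CO2; signal: beta-catenin immunofluorescence imaging with DAPI; evaluation: % activation, nuclear-to-cytoplasmic median beta-catenin signal ratio per cell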
# MT stabilizer = microtubule stabilization, imaging screen; HeLa tubulin immunostaining HCS, 24 h; share of cells brighter than vehicle mean+2SD; % tubulin-high responders, % at 10 µM; 200,000 compounds, 0.83% hits;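 active = plate Z-score above 3 for both tubulin-high and condensed-nucleus cell shares, with cell loss under 80%, at 10 µM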;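 note: anti alpha tubulin signal scored within the nucleus-defined area of each cell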
# Autophagy HCS = modulators of autophagy; calls only at 10 µM (by protocol); 190,000 compounds, 0.98% hits; AID 463193; MEF GFP-LC3 puncta imaging; test concentration mostly 10 µM;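 active = percentage of spot-positive cells more than 3 SD above its plate mean, without a fluorescence outlier flag or 80% toxicity; inconclusive = no clear call, values can overlap the other calls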;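 note: spot-positive cell cutoff set from DMSO-treated cells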
# * marks the source's active call; other numbers are inactive results; i = inactive; ? = inconclusive; . = no result shown; + = active, no number. An excerpt weighted towards active compounds, which were near 1.9% of everything screened.
SMILES,Insulin prom up,TbHK1 inh,b-catenin transl,MT stabilizer,Autophagy HCS
Cc1ccc(C)c(OCC(=O)Nc2ccc3c(c2)OCO3)c1C,.,-1,.,23*,i
COc1ccc(-n2c(O)c(C=Nc3ccccc3)c3ccccc3c2=O)cc1OC,-0.14,-17,-1,.,.
O=C(O)c1ccc2c(=O)n3cc(C(=O)c4ccccc4O)cc(Cl)c3nc2c1,-0.39,-24,2,.,.
Cc1ccc(S(=O)(=O)N2CCC(C(=O)N3CCC[C@H]3C(=O)NCc3ccco3)CC2)cc1,-0.04,3,-2,2,+
O=C(CCCn1c(=O)c2ccccc2n(CC(=O)N2CCN(c3ccccc3)CC2)c1=O)NCc1ccco1,0.05,-4,0,5,i
CCOC(=O)c1c(NC(=O)CN2CCN(C)CC2)sc(C(=O)Nc2ccccc2)c1C,-0.89,-9,-1,36*,i
CC1CN=C(N(C(=O)Nc2ccccc2)C(C)c2ccccc2)S1 (configuration not stated),1,-8,0,.,.
Fc1ccccc1CSc1nnc(-c2cnccn2)n1Cc1ccco1,-0.32,-1,-2,3,i
CC(=O)N1c2ccccc2N(Cc2ccc(C)cc2C)C(=O)C1(C)C,0.22,-4,.,19*,+
O=C(c1cccc(S(=O)(=O)N2CCCC2)c1)N1CCN(c2ccccc2)CC1,0.33,-3,.,18*,i
O=C(Nc1ccccc1N1CCCCC1)c1ccc(-c2ccc(Cl)cc2)o1,0.01,-19,64*,29*,i
CC(=O)Nc1ccc(NS(=O)(=O)c2ccccc2)cc1,.,-5,-4,2,+
NC(=S)c1c(Cl)cc(C(F)(F)F)cc1Cl,-0.48,-1,-1,.,.
O=C(Nc1nc(-c2ccccn2)cs1)c1ccc(Br)s1,-0.47,-5,3,4,+
COC(=O)C1=C(C(=O)OC)SC(=C2C(=S)C(C)(C)N(C(=O)C(C)C)c3ccccc32)S1,-0.43,-13,-5,2,i
CC1CN(C(=O)CCn2c(=O)oc3ccccc32)CC(C)O1 (configuration not stated),8*,-7,3,7,i
Cc1ccc(C)c(NC(=O)CN(C)C(=O)COc2ncnc3sccc23)c1,-0.21,34,.,4,i
Cc1ccc2[nH]c(=O)c(-c3noc(CC(C)C)n3)cc2c1,-0.25,-13,1,.,.
Cc1c(C(=O)C(=O)N2CCN(C)CC2)c2ccccc2n1C,1.1,-29,-5,2,i
COc1ccc(NC(=O)C(C)N2C(=O)c3ccccc3C2=O)cc1S(=O)(=O)N1CCOCC1 (configuration not stated),1.2,-7,0,5,i
COc1ccc(/C=C2\CCC/C(=C\C=N\N(C)C)C2=O)cc1,-1.2,-13,-2,20*,i
COc1cc(C(=O)OCC(=O)c2cc(C)n(C)c2C)cc(OC)c1OC,-0.02,-16,69*,2,i
CCn1c2ccccc2c2cc(/C=N/NC(=O)c3ccc(O)cc3)ccc21,0.43,-34,52*,17*,i
CCCCC(CCCC)=N/N=C/c1c(O)n(CC)c2cc(C3=NNC(=O)CC3)ccc12,.,-16,3,3,+
CCCN1C(=O)C2(C(C(=O)c3ccc(C)o3)=C(O)C(=O)N2CCCOC)c2ccccc21 (configuration not stated),0.01,-27,0,.,.
SMILES,Insulin prom up,TbHK1 inh,b-catenin transl,MT stabilizer,Autophagy HCS
Cc1ccc(NC(=O)CN2C(=O)N/C(=C/c3ccc(C)o3)C2=O)cc1,0.03,-9,-3,2,i
C=C(c1ccc(OC)cc1)c1ccc(OC)cc1,0.55,-1,88*,6,i
CN(C)c1ccc(/C=N/NC(=O)CN(c2ccccc2Cl)S(C)(=O)=O)cc1Br,3.6*,-17,-2,2,i
Cc1cccc(/C=N\NC(=O)c2ccccc2-n2cccc2)c1,-0.31,-4,-2,3,i
O=C(CCN1C(=O)C2CCCCC2C1=O)Nc1ccc(F)c(F)c1F (configuration not stated),1.2,7,-3,3,+
CCOc1cccc(-c2nnc3n2N=C(c2cc(OC)ccc2OC)CS3)c1,-2,-7,2,29*,i
O=C(c1ccc(Br)cc1)c1cc([N+](=O)[O-])ccc1N1CCOCC1,0.28,-8,7,16*,+
O=c1c2cc(Br)ccc2nc(-c2ccc([N+](=O)[O-])cc2)n1O,-0.79,-10,-2,1,i
O/N=C/c1ccn(-c2ccc(Br)cc2)c1,0.31,6,-3,2,i
CS(=O)(=O)N(CC(=O)Nc1ccc2c(c1)OCO2)c1ccc2c(c1)OCO2,.,-4,.,2,i
COC(=O)[C@@H](NC(=O)Nc1cccc(OC)c1)C(C)C,3*,1,1,4,i
O=C(CSc1nnc(C2COc3ccccc3O2)o1)N1CCN(c2ccccc2)CC1 (configuration not stated),-1.1,3,-1,2,i
CO/N=C\CC(=O)Nc1ccc(Oc2ccccc2)cc1,0.22,-3,165*,27*,i
O=C(Nc1ccc(S(=O)(=O)NC2=NCCCCC2)cc1)c1ccc2ccccc2n1,0.16,-2,-2,2,i
CCC(CO)Nc1nc2ccc(Cl)cc2c2ccccc12 (configuration not stated),0.03,-20,1,.,.
Cn1cc(Cl)c(C(=O)NC(=S)Nc2sc3c(c2C#N)CCCCC3)n1,0.79,26,1,2,+
COc1ccc(NC2c3ccccc3C(=O)N2c2cccnc2)cc1 (configuration not stated),0.21,-19,0,.,.
Clc1ccc(CO/N=C2\CCCc3nonc32)c(Cl)c1,-0.24,-3,1,3,i
O=C(Cc1ccc(Cl)cc1)Nc1ccc(-c2cc3ccccc3oc2=O)c(Cl)c1,0.53,-17,102*,8,i
COc1ccc(-c2nnn(CC#N)n2)cc1OC,-0.76,-3,-2,1,i
COc1ccc(/C=N/n2cnc3scc(-c4cccs4)c3c2=O)cc1OC,0.58,-3,.,3,i
O=C(CSc1nc(-c2ccco2)cc(C(F)(F)F)n1)Nc1ccc2c(c1)OCO2,-0.13,4,3,29*,i
OC(c1ccccc1)c1nccc2ccccc12 (configuration not stated),-0.15,1,0,3,i
COc1cc(NC(=O)c2cccc(Cl)c2)ccc1NC(=O)c1cccs1,.,6,1,4,+
CCOc1ccc(NC(=O)c2cn(CC(C)C)c(=O)c3c2c2ccccc2n3C)cc1,0.39,-15,3,1,+
COc1ccc(NS(=O)(=O)c2cc(C)ccc2NC(=O)c2cc(C)oc2C)cc1,-0.57,-3,.,21*,i
Cc1cccc(C(=O)Nc2nc(C)c(C(=O)Nc3ccc4c(c3)CCC4)s2)c1,.,-9,.,43*,i
Cc1ccccc1NCC(=O)N/N=C\c1ccc2c(c1)OCO2,-0.24,-22,-5,2,i
